Consider five compounds from ChEMBL document CHEMBL1135681, “Syntheses and structure-activity relationships of nonnatural beta-C-nucleoside 5'-triphosphates bearing an aromatic nucleobase with phenolic hydroxy groups: inhibitory activities against DNA polymerases” (J Med Chem, 2002).

Assay [1] in a line: Inhibitory activity against Ex Taq DNA polymerase. The class given is nucleic-acid assay, Thermus aquaticus. The method, boiled down: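 PCR inhibition assay in 1× Ex Taq buffer, 2 mM Mg2+, 0.2 mM each dNTP, with various concentrations of nonnatural triphosphate added. Cycling: 95 °C 5 min; 30 cycles of 95 °C 30 s, 50 °C 30 s, 72 °C 60 s; final 72 °C 5 min. Product bands quantified by phosphorimager; IC50 taken as concentration giving 50% inhibition of amplification; mean of two independent experiments.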

Assay [2] deals with Nucleic Acid. Briefly: Inhibitory activity against LA-Taq DNA polymerase. In kind it is nucleic-acid assay, Thermus aquaticus. The method, boiled down:
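LA-Taq PCR in 1× LA-Taq buffer with 2.5 mM Mg2+ and 0.2 mM each dNTP, plus graded levels of nonnatural triphosphate. Cycling: 95 °C 5 min; 30 cycles of 95 °C 30 s, 50 °C 30 s, 72 °C 60 s; final 72 °C 5 min. Amplified bands measured by phosphorimager; concentration for 50% inhibition determined; two independent experiments averaged.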

Assay [3] concerns the target Nucleic Acid. In words: Inhibitory activity against Pfu DNA polymerase. The class given is nucleic-acid assay, Pyrococcus furiosus. The method, boiled down: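 Native Pfu polymerase (Pyrococcus furiosus) in native Pfu buffer, 2 mM Mg2+, 0.2 mM each dNTP, with various concentrations of nonnatural triphosphate. Cycling: 95 °C 5 min; 30 cycles of 95 °C 30 s, 50 °C 30 s, 72 °C 60 s; final 72 °C 5 min. PCR bands quantified by phosphorimager; IC50 at 50% inhibition; average of two independent runs.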

Assay [4] addresses Nucleic Acid. In words: Inhibitory activity against Z-Taq DNA polymerase. The class given is nucleic-acid assay, Thermus aquaticus. The method, boiled down:
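Z-Taq amplification in 1× Z-Taq buffer, 3 mM Mg2+, 0.2 mM each dNTP, with various nonnatural triphosphate concentrations. Cycling: 95 °C 5 min; 25 cycles of 95 °C 30 s, 50 °C 30 s, 72 °C 30 s; final 72 °C 5 min. Phosphorimager quantitation of product bands; IC50 as 50% inhibition concentration; mean of two independent experiments.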

The target of assay [5] is Pyrobest DNA polymerase (Pyrococcus sp.). Briefly: Inhibitory activity against Pyrobest DNA polymerase.

SMILES strings stand for the structures.

As for `O=P(O)(O)OP(=O)(O)OP(=O)(O)OCC1O[C@@H](c2ccc(O)c(O)c2)CC1O` (stereo not given in full), the IC50 (usually the concentration that inhibits the measured activity by half) worked out at 0.03 mM in assay [1]; 0.7 mM against Nucleic Acid [2]; 0.2 mM against Nucleic Acid [3]; 0.3 mM at Nucleic Acid [4]; 0.5 mM in assay [5].
As for `O=P(O)(O)OP(=O)(O)OP(=O)(O)OCC1O[C@@H](c2ccccc2O)CC1O` (stereo not given in full), the IC50 in assay [1] stood at 1.7 mM; against Nucleic Acid [2] it was 2.4 mM; on Nucleic Acid [3], 0.8 mM; against Nucleic Acid [4], 3.1 mM; in assay [5] it was 1.4 mM.
In the same order, the values of `O=P(O)(O)OP(=O)(O)OP(=O)(O)OCC1O[C@@H](c2cccc(O)c2)CC1O` (stereo not given in full) are 1.9 mM, 3.1 mM, 0.9 mM, 6.2 mM and 2.7 mM.
Consider `O=P(O)(O)OP(=O)(O)OP(=O)(O)OCC1O[C@@H](c2ccc(O)cc2)CC1O` (stereo not given in full), for which the IC50 in assay [1] was found to be 1.6 mM; against Nucleic Acid [2], 3.7 mM; against Nucleic Acid [3], 0.9 mM; at Nucleic Acid [4], 3.7 mM; in assay [5], 1.5 mM.
Turning to `O=P(O)(O)OP(=O)(O)OP(=O)(O)OCC1O[C@@H](c2ccccc2)CC1O` (stereo not given in full), the IC50 (in assay [1]; on Nucleic Acid [2]; at Nucleic Acid [3]; on Nucleic Acid [4]; in assay [5]) was more than 16 mM each time.
